# Results collected from several papers.
# Lines come from different studies, so protocols differ.
# Target: 5-hydroxytryptamine receptor 2B (HTR2B, Homo sapiens, UniProt P41595)
Compound,test,conditions,measurement,value
c1ccc(C(NCCNC(c2ccccc2)c2ccccc2)c2ccccc2)cc1,ligand displacement,10 µM,inhibition,79%
Cn1cncc1[C@@](O)(COc1ccc(C#N)cc1-c1ccc(OC(F)(F)F)cc1)c1ccc(C#N)cc1,ligand displacement,10 µM,inhibition,18.6%
CC(Cc1ccccc1)NCCn1cnc2c1c(=O)n(C)c(=O)n2C (centres unmarked),"ligand displacement, radioligand",10 µM,inhibition,23%
C[C@H](C(=O)N[C@H]1COc2ccccc2[C@@H]1S(C)(=O)=O)c1ccc(F)cc1,ligand displacement,10 µM,inhibition,-9%
COCCN(CCOC)C(=O)[C@@]12C[C@@H]1[C@@H](n1cnc3c(N)nc(Cl)nc31)[C@H](O)[C@@H]2O,"ligand displacement, radioligand",10 µM,inhibition,36%
CC(C)N1CCC[C@H]1CNC(=O)c1cn(C2CCCC2)c(=O)c2c1c1ccccc1n2C,"ligand displacement, radioligand",10 µM,inhibition,41%
CCC(N)Cc1cc(OC)c(COC)cc1OC (centres unmarked),"G protein activation, agonist, BRET",,Emax,43%
CCOc1ccccc1NC(=O)c1ccccc1NS(=O)(=O)C1CC1,"ligand displacement, radioligand",10 µM,inhibition,63%
Nc1ncc(-c2nc(N3CCOCC3)nc(N3CCOCC3)n2)c(C(F)F)n1,"cell-free assay, radioligand",10 µM,remaining signal,94.1%
COc1cc2c3c(c1OC)-c1cc4c(cc1CC3N(C)CC2)OCO4 (racemic),"ligand displacement, radioligand",10 µM,inhibition,92.8%
N#CC1(c2ccccn2)CCN(Cc2cc(C(=O)O)c(=O)n3ccccc23)CC1,ligand displacement,10 µM,inhibition,3.23%
CCN(CC)CCCC[C@H](NC(=O)[C@H](CC(C)C)NC(=O)[C@H](C)NC(=O)[C@H](Cc1ccccc1)NC(=O)c1ccc(C(C)(C)C)cc1)C(=O)N[C@@H](CO)C(=O)OC,"ligand displacement, radioligand",10 µM,inhibition,7%
COCc1c(-c2cc3cc(C)cc(OC)c3s2)c2c(N)ncnn2c1CN1CCNC(=O)C1,"ligand displacement, radioligand",10 µM,inhibition,84%
Clc1ccc2c(C3CCN(CCc4c[nH]c5ccccc45)CC3)c[nH]c2c1,"ligand displacement, radioligand",10 µM,inhibition,100%
